Laboratory results: ChEMBL document CHEMBL1129298, “Nonpeptide angiotensin II receptor antagonists: synthesis, biological activities, and structure-activity relationships of imidazole-5-carboxylic acids bearing alkyl, alkenyl, and hydroxyalkyl substituents at the 4-position and their related compounds” (J Med Chem, 1996)

Tests used:
[1] = target: Angiotensin II receptor (Rattus norvegicus) (UniProt P29089+P25095+P35351); assay: In vivo inhibitory activity against angiotensin II induced pressor response in anesthetized normotensive rats; format: functional, organism-based
Procedure, shortened: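 Male Wistar-Imamichi rats (300–400 g) under inactin (100 mg/kg ip), with femoral arterial and venous cannulae. AII 50 ng/kg iv every 10 min until responses were constant. Compound in DMSO was then given iv and AII re-injected 2 min later.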

[2] = target: T1, Type-1 angiotensin II receptor (Bos taurus, UniProt P25104); assay: In vitro for inhibition of [125I]-angiotensin II (0.1 nM) binding to angiotensin II receptor type 1 in membrane fractions of bovine adrenal cortex; format: tissue-based
T1 sequence (P25104 whole entry): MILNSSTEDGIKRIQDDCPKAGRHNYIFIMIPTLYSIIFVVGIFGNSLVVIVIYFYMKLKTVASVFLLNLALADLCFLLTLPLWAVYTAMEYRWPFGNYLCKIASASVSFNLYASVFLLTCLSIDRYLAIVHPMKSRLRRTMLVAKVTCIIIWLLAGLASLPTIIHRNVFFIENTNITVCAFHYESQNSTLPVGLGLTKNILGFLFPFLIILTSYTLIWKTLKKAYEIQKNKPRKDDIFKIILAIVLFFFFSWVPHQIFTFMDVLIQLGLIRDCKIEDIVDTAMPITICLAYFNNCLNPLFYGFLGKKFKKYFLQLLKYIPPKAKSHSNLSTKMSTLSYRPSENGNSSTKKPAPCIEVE

Rattus norvegicus [3] = assay: Inhibitory activity against AII-Induced Pressor response at 1 mg/kg at 1 hr; format: functional
Procedure, shortened: (§1)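 Male Wistar-Imamichi rats (300–400 g) cannulated under pentobarbital (50 mg/kg ip), fasted 24 h, tested conscious the next day. AII 50 ng/kg iv was repeated until constant, then compound in 50% aqueous DMF given orally. AII was repeated over 8 h, and mean blood pressure response inhibition (%) was recorded at 1, 3, 6 h. n = 3–5.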

Rattus norvegicus [4] = assay: Inhibitory activity against AII-Induced Pressor response at 1 mg/kg at 3 hour; format: functional; settings: Rattus norvegicus, 3 h; procedure, shortened: as §1
Rattus norvegicus [5] = assay: Inhibitory activity against AII-Induced Pressor response at 1 mg/kg at 6 hour; format: functional; settings: Rattus norvegicus, 6 h, dose 1 mg/kg; procedure, shortened: as §1
Rattus norvegicus [6] = assay: Inhibitory activity against AII-Induced Pressor response at 0.3 mg/Kg at 1 hr; format: functional; procedure, shortened: as §1
Rattus norvegicus [7] = assay: Inhibitory activity against AII-Induced Pressor response at 0.3 mg/Kg at 3 hour; format: functional; procedure, shortened: as §1
Rattus norvegicus [8] = assay: Inhibitory activity against AII-Induced Pressor response at 0.3 mg/Kg at 6 hour; format: functional; procedure, shortened: as §1
Rattus norvegicus [9] = assay: Inhibitory activity against AII-Induced Pressor response at 1 mg/Kg at 1 hr; format: functional; procedure, shortened: as §1
Rattus norvegicus [10] = assay: Inhibitory activity against AII-Induced Pressor response at 1 mg/Kg at 3 hour; format: functional; procedure, shortened: as §1
Rattus norvegicus [11] = assay: Inhibitory activity against AII-Induced Pressor response at 1 mg/Kg at 6 hour; format: functional; procedure, shortened: as §1

For `CCc1nc(C(C)(C)O)c(C(=O)O)n1Cc1ccc(-c2ccccc2-c2nn[nH]n2)cc1`, the ID50 [1] was 0.019 mg/kg.
`CCCc1ncc(C(=O)O)n1Cc1ccc(-c2ccccc2-c2nn[nH]n2)cc1` gave an IC50 [2] of 9.1 nM and an ID50 [1] of 0.018 mg/kg.
`CCCCc1nc(C(C)(C)O)c(C(=O)O)n1Cc1ccc(-c2ccccc2-c2nn[nH]n2)cc1` gave an ID50 [1] of 0.017 mg/kg.
In the case of `CCCc1nc(C(C)(C)O)c(C(=O)OC2OC(=O)c3ccccc32)n1Cc1ccc(-c2ccccc2C(=O)O)cc1` (configuration not stated), the inhibition in vivo at 1 mg/kg (Rattus norvegicus [3]) is reported as 73%, the inhibition in vivo at 1 mg/kg (Rattus norvegicus [4]) is reported as 77% and the inhibition in vivo at 1 mg/kg (Rattus norvegicus [5]) is reported as 74%.
With `CCCc1nc(CO)c(C(=O)OCC)n1Cc1ccc(-c2ccccc2C(=O)O)cc1` the ID50 [1] was 1.5 mg/kg.
With `CCCc1nc(CO)c(C(=O)O)n1Cc1ccc(-c2ccccc2-c2nn[nH]n2)cc1` the ID50 [1] was 0.0062 mg/kg, the inhibition in vivo at 0.3 mg/kg (Rattus norvegicus [6]) was 76% and the inhibition in vivo at 0.3 mg/kg (Rattus norvegicus [7]) was 75%. For the same molecule, the inhibition in vivo at 0.3 mg/kg (Rattus norvegicus [8]) was 65%.
Molecule `C=C(C)c1nc(CCC)n(Cc2ccc(-c3ccccc3C(=O)O)cc2)c1C(=O)O` has an IC50 [2] of 270 nM and an ID50 [1] of 0.37 mg/kg.
Work on `CCCc1nc(C(C)C)c(C(=O)O)n1Cc1ccc(-c2ccccc2-c2nn[nH]n2)cc1` yielded an ID50 [1] of 0.014 mg/kg.
`CCc1nc(C(C)(C)O)c(C(=O)O)n1Cc1ccc(-c2ccccc2-c2nnn[nH]2)cc1` was tested, and the IC50 [2] was 5.3 nM.
Work on `CCCCc1nc(C(C)(C)O)c(C(=O)O)n1Cc1ccc(-c2ccccc2-c2nnn[nH]2)cc1` yielded an IC50 [2] of 9.5 nM.
Molecule `CCCc1nc(C(C)(C)O)c(C(=O)OCc2oc(=O)oc2C)n1Cc1ccc(-c2ccccc2C(=O)O)cc1` has an inhibition in vivo at 1 mg/kg (Rattus norvegicus [3]) of 72%, an inhibition in vivo at 1 mg/kg (Rattus norvegicus [4]) of 70% and an inhibition in vivo at 1 mg/kg (Rattus norvegicus [5]) of 70%.
With `CCCc1nc(C(C)(C)O)c(C(=O)OCC)n1Cc1ccc(-c2ccccc2-c2nnn[nH]2)cc1` the IC50 [2] was 200 nM.
`CCCc1nc(C(C)(C)O)c(C(=O)O)n1Cc1ccc(-c2ccccc2C(=O)OCOC(=O)C(C)(C)C)cc1` showed an inhibition in vivo at 1 mg/kg (Rattus norvegicus [3]) of 20%, an inhibition in vivo at 1 mg/kg (Rattus norvegicus [4]) of 35% and an inhibition in vivo at 1 mg/kg (Rattus norvegicus [5]) of 40%.
With `CCCc1nc(C(=O)O)c(CO)n1Cc1ccc(-c2ccccc2C(=O)O)cc1` the ID50 [1] was 8.8 mg/kg.
`CCCc1nc(C(C)(C)O)c(C(=O)OCC)n1Cc1ccc(-c2ccccc2-c2nn[nH]n2)cc1` gave an ID50 [1] of 0.32 mg/kg, an inhibition in vivo at 1 mg/kg (Rattus norvegicus [9]) of 70% and an inhibition in vivo at 1 mg/kg (Rattus norvegicus [10]) of 72%. For the same molecule, the inhibition in vivo at 1 mg/kg (Rattus norvegicus [11]) was 76%.
With `CCCc1nc(C(C)O)c(C(=O)O)n1Cc1ccc(-c2ccccc2-c2nn[nH]n2)cc1` (configuration not stated) the ID50 [1] was 0.0063 mg/kg, the inhibition in vivo at 0.3 mg/kg (Rattus norvegicus [6]) was 80% and the inhibition in vivo at 0.3 mg/kg (Rattus norvegicus [7]) was 78%. For the same molecule, the inhibition in vivo at 0.3 mg/kg (Rattus norvegicus [8]) was 69%.
In the case of `CCCc1nc(CO)c(C(=O)O)n1Cc1ccc(-c2ccccc2-c2nnn[nH]2)cc1`, the IC50 [2] is reported as 6.9 nM.
With `CCCCc1nc(Cl)c(C(=O)O)n1Cc1ccc(-c2ccccc2C(=O)O)cc1` the ID50 [1] was 0.21 mg/kg.
`CCCc1nc(C(=O)O)cn1Cc1ccc(-c2ccccc2C(=O)O)cc1` was tested, and the IC50 [2] was 45000 nM and the ID50 [1] was 8.2 mg/kg.
`CCCc1nc(CO)c(CO)n1Cc1ccc(-c2ccccc2C(=O)O)cc1` gave an ID50 [1] of 2.1 mg/kg.
Work on `CCCc1nc(C(C)O)c(C(=O)O)n1Cc1ccc(-c2ccccc2C(=O)O)cc1` (configuration not stated) yielded an IC50 [2] of 28 nM and an ID50 [1] of 0.062 mg/kg.
Molecule `CCCc1nc(C)c(C(=O)O)n1Cc1ccc(-c2ccccc2C(=O)O)cc1` has an IC50 [2] of 110 nM and an ID50 [1] of 0.096 mg/kg.
Work on `C=C(C)c1nc(CCC)n(Cc2ccc(-c3ccccc3-c3nn[nH]n3)cc2)c1C(=O)O` yielded an ID50 [1] of 0.012 mg/kg.
In the case of `CCCc1nc(C(C)(C)O)c(C(=O)OCOC(=O)OC(C)C)n1Cc1ccc(-c2ccccc2C(=O)O)cc1`, the inhibition in vivo at 1 mg/kg (Rattus norvegicus [3]) is reported as 71%, the inhibition in vivo at 1 mg/kg (Rattus norvegicus [4]) is reported as 71% and the inhibition in vivo at 1 mg/kg (Rattus norvegicus [5]) is reported as 71%.
Work on `CCCc1nc(C(=O)O)cn1Cc1ccc(-c2ccccc2-c2nn[nH]n2)cc1` yielded an ID50 [1] of 2.4 mg/kg.
